This is an account of results in PubChem BioAssay AID624363 (Broad Institute, 2012).

Values joined by “and” are separate entries in the source; they are usually repeats but may differ in a detail not shown here. Identical values can stand only once.

In the experiment the test system is SK-MEL-5 TRPM1 promoter luciferase reporter, 24 h. In words: MITF transcriptional activity inhibition, TRPM1 luciferase – cell-based, SK-MEL-5, dry powder, set 5, dose response (AID 624363). In outline: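 Assay system: SK-MEL-5 melanoma line with stable TRPM1 promoter–luciferase reporter; buffer or medium: phenol red-free DMEM, 10% FBS; compound: pin-transferred compounds; incubation: compound exposure 24 h at 37 °C, one day after plating; detection: SteadyGlo luciferase luminescence after 5 min at room temperature; control set: parthenolide 27 µM positive control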
For `CC1CCN(CC(CS(=O)(=O)c2ccc([N+](=O)[O-])cc2)N2CCC(C)CC2)CC1` (stereo not drawn), the half-maximal activity concentration (AC50) (as a rule, the concentration at which the activity in the assay is half-maximal) was 2.71 µM.
Regarding `O=C(NC1=C(c2ccccc2)C(=O)c2ccccc2C1=O)c1ccc(Br)cc1`, the AC50 is 24.4 µM.
With `CCN1CCN(C2=C(NC(=O)c3ccc(Br)cc3)C(=O)c3ccccc3C2=O)CC1`, the AC50 was 0.845 µM.
For `COC1=C(NS(=O)(=O)c2ccccc2)C(=O)c2ccccc2C1=O`, the AC50 is 4.93 µM.
Turning to `C=CCNC1=C(NCCN(CC)CC)C(=O)c2ccccc2C1=O`, the AC50 was 4.88 µM.
On to `NC1=C(NS(=O)(=O)c2cccs2)C(=O)c2ccccc2C1=O`, for which the AC50 is 4.17 µM.
For `CCN1CCN(C2=C(Nc3ccccc3)C(=O)c3ccccc3C2=O)CC1`, the AC50 is 0.809 µM.
On to `CN1CCN(C2=C(NC(=O)c3ccc(Br)cc3)C(=O)c3ccccc3C2=O)CC1`, for which the AC50 was 1.14 µM.
Consider `CC(=O)NC1=C(c2ccccc2)C(=O)c2ccccc2C1=O`, for which the AC50 was 6.67 µM.
Consider `O=C1C(NS(=O)(=O)c2ccccc2)=C(N2CCOCC2)C(=O)c2ccccc21`, for which the AC50 was 19.3 µM.
Consider `O=C1C=C(NS(=O)(=O)c2cccs2)C(=O)c2ccccc21`, for which the AC50 was 1.71 µM.
For `O=C1C(Nc2ccccc2)=C(N2CCSCC2)C(=O)c2ccccc21`, the AC50 was 9.7 µM.
Next, `CCN(CC)CCCCNC1=C(Nc2ccccc2)C(=O)c2ccccc2C1=O`: 4.14 µM.
Next, `C[C@@H](NC1=C(Nc2ccccc2)C(=O)c2ccccc2C1=O)c1ccccc1`: 13.4 µM; `C=CCNC1=C(N2CCSCC2)C(=O)c2ccccc2C1=O`: 3.93 µM.
`C=CCNC1=C(N2CCOCC2)C(=O)c2ccccc2C1=O`: the AC50 was 2.54 µM.
Take `O=C1C(NS(=O)(=O)c2cccs2)=C(c2ccccc2)C(=O)c2ccccc21`: the AC50 was 10.5 µM.
As for `CN1CCN(C2=C(Nc3ccccc3)C(=O)c3ccccc3C2=O)CC1`, the AC50 is 7.78 µM.
As to `CN1CCN(C2=C(NS(=O)(=O)c3ccccc3)C(=O)c3ccccc3C2=O)CC1`, the AC50 was 1.09 µM.
Next, `COc1ccc(C(=O)NC2=C(c3ccccc3)C(=O)c3ccccc3C2=O)cc1`: 14.4 µM.
In the case of `C=CCNC1=C(N2CCN(C)CC2)C(=O)c2ccccc2C1=O`, the AC50 is 3.89 µM.
For `CN1CCN(C2=C(NS(=O)(=O)c3ccc(Br)cc3)C(=O)c3ccccc3C2=O)CC1`, the AC50 is 7.58 µM.
Regarding `COc1ccc(C2=C(NC(=O)c3ccccc3Cl)C(=O)c3ccccc3C2=O)cc1`, the AC50 was 5.18 µM.
Take `CCN1CCN(C2=C(NC(=O)c3ccccc3)C(=O)c3ccccc3C2=O)CC1`: the AC50 is 0.783 µM.
`O=C(NC1=C(Cl)C(=O)c2ccccc2C1=O)c1ccccc1`: the AC50 is 0.806 µM.
As for `CC(=O)N(C)C1=C(N2CCN(C)CC2)C(=O)c2ccccc2C1=O`, the AC50 was 0.404 µM.
`CCN(CC)CCNC1=C(Nc2ccccc2)C(=O)c2ccccc2C1=O`: the AC50 is 4.88 µM.
Next, `O=C1C(Nc2ccccc2)=C(N2CCCCC2)C(=O)c2ccccc21`: 6.28 µM; `O=C1C(Nc2ccccc2)=C(c2ccccc2)C(=O)c2ccccc21`: 4.49 µM.
Consider `CC(=O)N(C)C1=C(N2CCCCC2)C(=O)c2ccccc2C1=O`, for which the AC50 was 0.796 µM.
Take `CC(=O)NC1=C(c2ccc3c(c2)oc2ccccc23)C(=O)c2ccccc2C1=O`: the AC50 is 2.15 µM.
For the compound `O=C(NC1=C(N2CCOCC2)C(=O)c2ccccc2C1=O)c1ccccc1`, the AC50 is 8.05 µM.
Regarding `NC1=CC(=O)c2ccccc2C1=O`, the AC50 was 1.06 µM.
As to `C=CCNC1=C(NS(=O)(=O)c2cccs2)C(=O)c2ccccc2C1=O`, the AC50 was 14.2 µM.
For the compound `O=C1C(NS(=O)(=O)c2ccc(Br)cc2)=C(N2CCOCC2)C(=O)c2ccccc21`, the AC50 is 14.4 µM.
With `CN1CCN(C2=C(NS(=O)(=O)c3cccs3)C(=O)c3ccccc3C2=O)CC1`, the AC50 is 3.51 µM.
For the compound `COc1cccc(C2=C(NC(=O)c3ccccc3)C(=O)c3ccccc3C2=O)c1`, the AC50 was 16.6 µM.
With `NC1=C(c2ccccc2)C(=O)c2ccccc2C1=O`, the concentration at half-maximal activity (AC50) was 4.34 µM.
For the compound `O=C1C(NS(=O)(=O)c2cccs2)=C(N2CCOCC2)C(=O)c2ccccc21`, the AC50 was 12.4 µM.
As for `COc1ccc(C2=C(NC(=O)c3ccc(Cl)cc3)C(=O)c3ccccc3C2=O)cc1`, the AC50 is 15.3 µM.
As to `O=C(NC1=C(c2ccc(OC(F)(F)F)cc2)C(=O)c2ccccc2C1=O)c1ccc(Br)cc1`, the AC50 was 25 µM.
As to `O=C(NC1=C(c2ccc(OC(F)(F)F)cc2)C(=O)c2ccccc2C1=O)c1ccco1`, the AC50 was 20.9 µM.
Consider `O=C1C(Nc2ccccc2)=C(N2CCN(c3ccccc3)CC2)C(=O)c2ccccc21`, for which the concentration at half-maximal activity (AC50) is 12.1 µM.
The figure for `CNC1=CC(=O)c2ccccc2C1=O` is 9.17 µM.
Turning to `COc1ccc(C2=C(NC(=O)c3cccc(Cl)c3)C(=O)c3ccccc3C2=O)cc1`, the AC50 was 11 µM.
Take `O=C(NC1=C(c2ccc(OC(F)(F)F)cc2)C(=O)c2ccccc2C1=O)c1ccccc1`: the AC50 was 18.9 µM.
The figure for `C=CCNC1=C(NC(=O)c2ccccc2)C(=O)c2ccccc2C1=O` is 26.5 µM; for `O=C1C(Nc2ccccc2)=C(NS(=O)(=O)c2ccccc2[N+](=O)[O-])C(=O)c2ccccc21` it is 16.9 µM.
Regarding `O=C(NC1=C(c2ccc(OC(F)(F)F)cc2)C(=O)c2ccccc2C1=O)c1ccccc1F`, the AC50 is 19.9 µM.
Take `COC1=C(NS(=O)(=O)c2ccc(Br)cc2)C(=O)c2ccccc2C1=O`: the AC50 is 7.22 µM.
Turning to `O=C1C(NS(=O)(=O)c2ccc(Br)s2)=C(N2CCCCC2)C(=O)c2ccccc21`, the AC50 is 23.3 µM.
Regarding `COC1=C(NS(=O)(=O)c2cccs2)C(=O)c2ccccc2C1=O`, the AC50 was 17.5 µM.
Consider `O=C1C(NS(=O)(=O)c2ccccc2)=C(N2CCCCC2)C(=O)c2ccccc21`, for which the AC50 was 22.2 µM.
The figure for `C=CCNC1=C(NCCCN(CC)CC)C(=O)c2ccccc2C1=O` is 4.6 µM; for `NC1=C(c2ccc(OC(F)(F)F)cc2)C(=O)c2ccccc2C1=O` it is 20.4 µM.
Take `COc1ccc(C2=C(NC(=O)c3cccc(OC)c3)C(=O)c3ccccc3C2=O)cc1`: the AC50 was 6.98 µM.
As for `O=C1C(NS(=O)(=O)c2ccc(Br)cc2)=C(N2CCCCC2)C(=O)c2ccccc21`, the AC50 is 27.7 µM.
For `O=C(NC1=C(c2ccccc2)C(=O)c2ccccc2C1=O)c1ccco1`, the concentration at half-maximal activity (AC50) was 9.7 µM.
The figure for `O=C1C(NS(=O)(=O)c2cccs2)=C(N2CCCCC2)C(=O)c2ccccc21` is 22.1 µM; for `C=CCNC1=C(NS(=O)(=O)c2ccc(Br)cc2)C(=O)c2ccccc2C1=O` it is 11.9 µM.
Next, `CN1CCN(C2=C(NS(=O)(=O)c3ccc(Br)s3)C(=O)c3ccccc3C2=O)CC1`: 1.98 µM; `Cc1nc2ccccc2n1/N=C/c1ccc([N+](=O)[O-])s1`: 4.34 µM.
On to `COc1ccc(C2=C(NC(=O)c3ccccc3OC)C(=O)c3ccccc3C2=O)cc1`, for which the AC50 is 23.7 µM.
Next, `O=C1C(Nc2ccccc2)=C(N2CCOCC2)C(=O)c2ccccc21`: 12.8 µM and 7.07 µM; `COC1=C(Nc2ccccc2)C(=O)c2ccccc2C1=O`: 2.69 µM.
The figure for `COc1cccc(-c2cc(C(=O)NC3=C(Cl)C(=O)c4ccccc4C3=O)ccc2OC)c1` is 3.34 µM; for `NC1=C(NS(=O)(=O)c2ccc(Br)s2)C(=O)c2ccccc2C1=O` it is 17.5 µM.
As to `CCN1CCN(C2=C(NS(=O)(=O)c3ccc(Br)s3)C(=O)c3ccccc3C2=O)CC1`, the AC50 is 3.89 µM.
